From ChEMBL document CHEMBL3232897, “Synthesis, antiproliferative and antibacterial activity of new amides of salinomycin” (Bioorg Med Chem Lett, 2014)
Values after ≈ are worked out from the molar mass of the structure shown. Active and inactive are the calls of the source. The rule behind the calls is not given here.

How the values were obtained:
LoVo [1] = experiment: Selectivity index, ratio of IC50 for mouse BALB/3T3 cells to IC50 for human LoVo cells; assay type: functional
In short: (§1)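 Selectivity index is the IC50 in normal murine embryonic fibroblasts (BALB/3T3) divided by the IC50 in the respective cancer line (HL-60, HL-60/vinc, LoVo or LoVo/DX). Each IC50 is the concentration giving 50% growth inhibition. SI >1.0 is taken as favourable.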

Staphylococcus aureus [2] = experiment: Antibacterial activity against Staphylococcus aureus NCTC 4163; assay type: functional
[3] = tested on: Staphylococcus epidermidis; experiment: Antibacterial activity against methicillin-resistant Staphylococcus epidermidis 469/11; assay type: functional
In short: (§2)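 In vitro antibacterial test on Staphylococcus strains, including MRSE clinical isolates. Read-outs were growth inhibition zone (mm) and MIC (µg/ml). Ciprofloxacin was the reference antibiotic.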

[4] = tested on: Staphylococcus epidermidis; experiment: Antibacterial activity against Staphylococcus epidermidis ATCC 12228; assay type: functional; in short: as §2
[5] = Antiproliferative activity against human LoVo/DX cells; assay type: functional, cell-based
In short: (§3)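 IC50 is the concentration giving 50% growth inhibition, reported as mean with SD. HL-60/vinc and LoVo/DX are drug-resistant (MDR) sublines of HL-60 and LoVo. BALB/3T3 is a normal murine embryonic fibroblast line.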

[6] = Selectivity index, ratio of IC50 for mouse BALB/3T3 cells to IC50 for human LoVo/DX cells; assay type: functional; in short: as §1
[7] = tested on: Staphylococcus epidermidis; experiment: Antibacterial activity against methicillin-resistant Staphylococcus epidermidis 460/11; assay type: functional; in short: as §2
Staphylococcus aureus [8] = experiment: Antibacterial activity against Staphylococcus aureus ATCC 25923; assay type: functional
[9] = tested on: Staphylococcus epidermidis; experiment: Antibacterial activity against methicillin-resistant Staphylococcus epidermidis 466/11; assay type: functional; in short: as §2
[10] = tested on: Staphylococcus epidermidis; experiment: Antibacterial activity against methicillin-resistant Staphylococcus epidermidis 489/11; assay type: functional; in short: as §2
[11] = tested on: Staphylococcus epidermidis; experiment: Antibacterial activity against methicillin-resistant Staphylococcus epidermidis 461/11; assay type: functional; in short: as §2
LoVo [12] = experiment: Resistance index, ratio of IC50 for human LoVo/DX cells to IC50 for human LoVo cells; assay type: functional
In short: (§4)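 Index of resistance is the IC50 in the resistant subline (HL-60/vinc or LoVo/DX) divided by the IC50 in its parental line (HL-60 or LoVo). Each IC50 is the concentration giving 50% growth inhibition. Bands are 0–2 sensitive, 2–10 moderate, above 10 strongly resistant.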

[13] = tested on: Staphylococcus epidermidis; experiment: Antibacterial activity against Staphylococcus epidermidis ATCC 35984; assay type: functional; in short: as §2
[14] = tested on: Staphylococcus epidermidis; experiment: Antibacterial activity against methicillin-resistant Staphylococcus epidermidis 470/11; assay type: functional; in short: as §2
HL-60 [15] = experiment: Resistance index, ratio of IC50 for human HL60/Vinc cells to IC50 for human HL60 cells; assay type: functional; in short: as §4
BALB/3T3 [16] = experiment: Antiproliferative activity mouse BALB/3T3 cells; assay type: cell-based; in short: as §3
Staphylococcus aureus [17] = experiment: Antibacterial activity against Staphylococcus aureus ATCC 6538; assay type: functional
HL-60 [18] = experiment: Selectivity index, ratio of IC50 for mouse BALB/3T3 cells to IC50 for human HL60 cells; assay type: functional; in short: as §1
[19] = Selectivity index, ratio of IC50 for mouse BALB/3T3 cells to IC50 for human HL60/Vinc cells; assay type: functional; in short: as §1
[20] = Antiproliferative activity against human HL60/Vinc cells; assay type: functional, cell-based; in short: as §3
[21] = tested on: Staphylococcus epidermidis; experiment: Antibacterial activity against methicillin-resistant Staphylococcus epidermidis 459/11; assay type: functional; in short: as §2
[22] = tested on: Staphylococcus epidermidis; experiment: Antibacterial activity against methicillin-resistant Staphylococcus epidermidis 468/11; assay type: functional; in short: as §2
LoVo [23] = experiment: Antiproliferative activity against human LoVo cells; assay type: functional, cell-based; in short: as §3
HL-60 [24] = experiment: Antiproliferative activity against human HL60 cells; assay type: functional, cell-based; in short: as §3
[25] = tested on: Staphylococcus epidermidis; experiment: Antibacterial activity against methicillin-resistant Staphylococcus epidermidis 488/11; assay type: functional; in short: as §2
[26] = tested on: Staphylococcus epidermidis; experiment: Antibacterial activity against methicillin-resistant Staphylococcus epidermidis 467/11; assay type: functional; in short: as §2
Staphylococcus aureus [27] = experiment: Antibacterial activity against Staphylococcus aureus ATCC 29213; assay type: functional
Homo sapiens = species: Homo sapiens; experiment: Antiproliferative activity against human HL60/Vinc cells up to 100 ug/ml; assay type: functional, cell-based
BALB/3T3 [28] = experiment: Antiproliferative activity mouse BALB/3T3 cells up to 100 ug/ml; assay type: cell-based

Structure (SMILES)	MIC (Staphylococcus aureus [2])	MIC [3]	MIC [4]	IC50 [5]	MIC [7]	MIC (Staphylococcus aureus [8])	MIC [9]	MIC [10]	MIC [11]	Ratio IC50 (LoVo [12])	MIC [13]	MIC [14]	MIC (Staphylococcus aureus [17])	MIC [21]	MIC [22]	IC50 (LoVo [23])	IC50 (HL-60 [24])	MIC [25]	MIC [26]	MIC (Staphylococcus aureus [27])	further results
CC[C@@H](C(=O)[C@@H](C)[C@@H](O)[C@H](C)[C@@H]1O[C@@H]([C@@H](CC)C(=O)O)CC[C@@H]1C)[C@H]1O[C@]2(C=C[C@@H](O)[C@]3(CC[C@@](C)([C@H]4CC[C@](O)(CC)[C@H](C)O4)O3)O2)[C@H](C)C[C@@H]1C [SALINOMYCIN]	2 µg/mL (≈ 2.66 µM)	16 µg/mL (≈ 21.3 µM)	2 µg/mL (≈ 2.66 µM)	1 µM	16 µg/mL (≈ 21.3 µM)	2 µg/mL (≈ 2.66 µM)	8 µg/mL (≈ 10.7 µM)	16 µg/mL (≈ 21.3 µM)	16 µg/mL (≈ 21.3 µM)	0.65	2 µg/mL (≈ 2.66 µM)	16 µg/mL (≈ 21.3 µM)	2 µg/mL (≈ 2.66 µM)	16 µg/mL (≈ 21.3 µM)	8 µg/mL (≈ 10.7 µM)	1.5 µM	1.2 µM	16 µg/mL (≈ 21.3 µM)	16 µg/mL (≈ 21.3 µM)	4 µg/mL (≈ 5.33 µM)	Ratio IC50 (LoVo [1]): 16.88; Ratio IC50 [6]: 26.08; Ratio IC50 (HL-60 [15]): 4.05; IC50 (BALB/3T3 [16]): 25.8 µM; Ratio IC50 (HL-60 [18]): 22.07; Ratio IC50 [19]: 5.45; IC50 [20]: 4.7 µM
CC[C@@H](C(=O)[C@@H](C)[C@@H](O)[C@H](C)[C@@H]1O[C@@H]([C@@H](CC)C(=O)NCCS)CC[C@@H]1C)[C@H]1O[C@]2(C=C[C@@H](O)[C@]3(CC[C@@](C)([C@H]4CC[C@](O)(CC)[C@H](C)O4)O3)O2)[C@H](C)C[C@@H]1C	16 µg/mL (≈ 19.7 µM)	64 µg/mL (≈ 79 µM)	32 µg/mL (≈ 39.5 µM)	28.5 µM	32 µg/mL (≈ 39.5 µM)	16 µg/mL (≈ 19.7 µM)	32 µg/mL (≈ 39.5 µM)	32 µg/mL (≈ 39.5 µM)	32 µg/mL (≈ 39.5 µM)	1.07	32 µg/mL (≈ 39.5 µM)	64 µg/mL (≈ 79 µM)	16 µg/mL (≈ 19.7 µM)	32 µg/mL (≈ 39.5 µM)	64 µg/mL (≈ 79 µM)	26.5 µM	3.1 µM	32 µg/mL (≈ 39.5 µM)	32 µg/mL (≈ 39.5 µM)	32 µg/mL (≈ 39.5 µM)	Ratio IC50 (LoVo [1]): 0.65; Ratio IC50 [6]: 0.6; Ratio IC50 (HL-60 [15]): 10.99; IC50 (BALB/3T3 [16]): 17.1 µM; Ratio IC50 (HL-60 [18]): 5.53; Ratio IC50 [19]: 0.5; IC50 [20]: 34 µM
CC[C@@H](C(=O)[C@@H](C)[C@@H](O)[C@H](C)[C@@H]1O[C@@H]([C@@H](CC)C(=O)NCCOCCO)CC[C@@H]1C)[C@H]1O[C@]2(C=C[C@@H](O)[C@]3(CC[C@@](C)([C@H]4CC[C@](O)(CC)[C@H](C)O4)O3)O2)[C@H](C)C[C@@H]1C	32 µg/mL (≈ 38.2 µM)	64 µg/mL (≈ 76.4 µM)	64 µg/mL (≈ 76.4 µM)	14.3 µM	64 µg/mL (≈ 76.4 µM)	32 µg/mL (≈ 38.2 µM)	64 µg/mL (≈ 76.4 µM)	64 µg/mL (≈ 76.4 µM)	64 µg/mL (≈ 76.4 µM)	0.39	64 µg/mL (≈ 76.4 µM)	64 µg/mL (≈ 76.4 µM)	32 µg/mL (≈ 38.2 µM)	32 µg/mL (≈ 38.2 µM)	64 µg/mL (≈ 76.4 µM)	36.7 µM	17.8 µM	64 µg/mL (≈ 76.4 µM)	32 µg/mL (≈ 38.2 µM)	64 µg/mL (≈ 76.4 µM)	Ratio IC50 (LoVo [1]): 1.08; Ratio IC50 [6]: 2.76; Ratio IC50 (HL-60 [15]): 1.74; IC50 (BALB/3T3 [16]): 39.4 µM; Ratio IC50 (HL-60 [18]): 2.22; Ratio IC50 [19]: 1.28; IC50 [20]: 30.9 µM
CC[C@@H](C(=O)[C@@H](C)[C@@H](O)[C@H](C)[C@@H]1O[C@@H]([C@@H](CC)C(=O)Nc2ccc(-c3ccc(NC(=O)[C@H](CC)[C@H]4CC[C@H](C)[C@H]([C@@H](C)[C@H](O)[C@H](C)C(=O)[C@H](CC)[C@H]5O[C@]6(C=C[C@@H](O)[C@]7(CC[C@@](C)([C@H]8CC[C@](O)(CC)[C@H](C)O8)O7)O6)[C@H](C)C[C@@H]5C)O4)cc3)cc2)CC[C@@H]1C)[C@H]1O[C@]2(C=C[C@@H](O)[C@]3(CC[C@@](C)([C@H]4CC[C@](O)(CC)[C@H](C)O4)O3)O2)[C@H](C)C[C@@H]1C	16 µg/mL (≈ 9.7 µM)	64 µg/mL (≈ 38.8 µM)	32 µg/mL (≈ 19.4 µM)	3.1 µM	64 µg/mL (≈ 38.8 µM)	32 µg/mL (≈ 19.4 µM)	32 µg/mL (≈ 19.4 µM)	32 µg/mL (≈ 19.4 µM)	32 µg/mL (≈ 19.4 µM)	0.38	32 µg/mL (≈ 19.4 µM)	64 µg/mL (≈ 38.8 µM)	32 µg/mL (≈ 19.4 µM)	32 µg/mL (≈ 19.4 µM)	32 µg/mL (≈ 19.4 µM)	8.4 µM	4.4 µM	32 µg/mL (≈ 19.4 µM)	16 µg/mL (≈ 9.7 µM)	32 µg/mL (≈ 19.4 µM)	inhibition (Homo sapiens): inactive; Activity (BALB/3T3 [28]): Non-toxic
CC[C@@H](C(=O)[C@@H](C)[C@@H](O)[C@H](C)[C@@H]1O[C@@H]([C@@H](CC)C(=O)NCCCCN)CC[C@@H]1C)[C@H]1O[C@]2(C=C[C@@H](O)[C@]3(CC[C@@](C)([C@H]4CC[C@](O)(CC)[C@H](C)O4)O3)O2)[C@H](C)C[C@@H]1C	32 µg/mL (≈ 39 µM)	64 µg/mL (≈ 77.9 µM)	64 µg/mL (≈ 77.9 µM)	12.6 µM	64 µg/mL (≈ 77.9 µM)	32 µg/mL (≈ 39 µM)	64 µg/mL (≈ 77.9 µM)	32 µg/mL (≈ 39 µM)	64 µg/mL (≈ 77.9 µM)	0.58	32 µg/mL (≈ 39 µM)	64 µg/mL (≈ 77.9 µM)	32 µg/mL (≈ 39 µM)	32 µg/mL (≈ 39 µM)	32 µg/mL (≈ 39 µM)	21.9 µM	3.7 µM	64 µg/mL (≈ 77.9 µM)	32 µg/mL (≈ 39 µM)	64 µg/mL (≈ 77.9 µM)	Ratio IC50 (LoVo [1]): 1.6; Ratio IC50 [6]: 2.78; Ratio IC50 (HL-60 [15]): 6.22; IC50 (BALB/3T3 [16]): 35.1 µM; Ratio IC50 (HL-60 [18]): 9.47; Ratio IC50 [19]: 1.52; IC50 [20]: 23.1 µM
